High-throughput results as filed in PubChem.
Sampled rows, rich in hits. Any-hit rate of the full collection: about 3.3%.
E-selectin induc = E-selectin induction on HUVECs; P16581; HUVEC E-selectin immunofluorescence imaging; normalized: neutral wells 0, TNF-alpha wells 100; activation, % at 7.58 µM; hit rate 0.37% among 260,000;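 active = mean E-selectin-positive cell signal at least 10% of the positive control, reached in at least 60% of replicates, without over 20% cell loss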
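Test system: HUVEC; input: 3,000 HUVEC/well; measured by: immunofluorescence imaging; read-out: % PE-positive cells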
Xi reactivation = X-chromosome reactivation activator. hit rate 0.055% among 360,000. activation, % at 7.58 µM. AID 743238. XiGFP mouse fibroblasts, % GFP-positive cells imaging, 3 d; cells co-treated with 5-aza-dC sensitizer; scaled so ellipticine positive control = 100%;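 active = mean normalized replicate activation at least 10% and every replicate at or above 10%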;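 note: 0% = median of on-plate neutral control wells and 100% = ellipticine 6 µM median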
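Assay system – SV40-immortalized XiGFP fibroblast cells, line 68-5-11 · Buffer or medium – DMEM supplemented with 5-aza-dC as sensitizing agent · Dosing – one concentration, pinned · Benchmarks – positive control ellipticine, 6 µM final · Times – 3 days compound exposure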
DENV2 CPE rescue = DENV2-induced cell death inhibition; CPE inhibition, % at 9.99 µM; DENV2-infected cells, cytopathic effect rescue, plate reader; hit rate 1.7% among 350,000; in the data active = CPE inhibition above about 20%, passing the limit was not always enough; tested in BHK-21 cells;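 note: 0% = median of neutral control wells and 100% = median of positive control wells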
FGF22 binding = binders of recombinant human FGF22 by thermal shift. Q9HCT0. hit rate 1.5% among 340,000. activity (Tm shift, normalised), % at 9.99 µM. SYPRO orange fluorescence; percent of sucrose octasulfate shift, DMSO zero;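 active = mean Tm shift, scaled 0 neutral to 100 positive control, at about 1.3% or above, every replicate too, limit read from the data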
C2C12 statin = suppression of simvastatin myotoxicity; rescue of ATP level, % at 7.49 µM; C2C12 myotubes + simvastatin, ATP luminescence, 48 h; scaled: DMSO 0, geranylgeraniol control 100; hit rate 0.78% among 330,000;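 active = mean ATP rescue above about 67%, or every replicate alone reaching that limit, limit read from the data, passing the limit was not always enough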;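 note: myotubes were challenged with 10 µM simvastatin during compound exposure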
PglD inh = PglD (C. jejuni) enzyme inhibition | purified PglD enzyme, DTNB colorimetric CoA detection | inhibition, % at 12.5 µM | hit rate 0.098% among 360,000; in the data active = inhibition above about 16%, passing the limit was not always enough
* = called active by the depositor; · = not tested or not shown.

SMILES | E-selectin induc | Xi reactivation | DENV2 CPE rescue | FGF22 binding | C2C12 statin | PglD inh
O=C(NCCCN1CCN(c2cccc(Cl)c2)CC1)c1cccc(N2CCCC2=O)c1 | · | · | · | · | 5 | ·
O=C(CCSc1ccc(Br)cc1)Nc1cccnc1 | · | 1 | · | 44* | · | ·
CCOc1ccc(CN2CCN(CCCc3ccccc3)CC2CCO)cc1 (stereo not given) | · | 0 | 22* | 0 | -5 | -6
COc1cc(C2C(C#N)=C(N)Oc3c2oc(CO)cc3=O)ccc1OC(C)C (stereo not given) | · | · | · | · | 10 | -8
N=c1n(-c2ccccc2)c(O)cc(=O)n1-c1ccccc1 | · | · | · | · | 123* | 3
COC(=O)C[C@@H]1C=C[C@H](NS(=O)(=O)c2ccccc2F)[C@H](CO)O1 | 1 | 0 | -1 | 0 | 11 | -9
COc1ccccc1C(=O)NC(=O)CSc1nncn1C | 0 | 0 | 6 | 0 | 5 | -1
CN(C)C(=O)c1cccc(-c2ccc([C@H]3[C@H](CO)N4C(=O)CN(C(=O)CC5CC5)C[C@@H]34)cc2)c1 | 0 | 0 | 9 | · | · | ·
C/C=C/c1ccc2c(c1)O[C@H](CN(C)C(=O)CC)[C@@H](C)CN([C@H](C)CO)S2(=O)=O | 74* | 0 | -10 | 0 | -8 | 2
CC(=O)Nc1ccc2c(c1)C(=O)N(C)C[C@H](C)[C@H](CN(C)C(=O)NC(C)C)O2 | · | 0 | · | · | · | ·
N/C(=N\OC(=O)c1cc(Br)ccc1Cl)c1ccccn1 | · | 0 | 0 | 43* | · | ·
O=C(O)c1ccc(CNCc2cc(Cl)ccc2O)cc1 | 0 | 0 | 0 | 0 | 18 | 1
C[C@@H]1CN([C@H](C)CO)C(=O)c2cc(NS(=O)(=O)c3ccc(Cl)cc3)ccc2O[C@@H]1CN(C)Cc1ccc(Cl)c(Cl)c1 | 0 | 4 | -2 | 0 | -7 | 5
Fc1ccccc1COc1ccc2ccccc2c1CNc1nn[nH]n1 | · | 0 | 2 | 43* | -31 | -4
O=C(NCc1ccco1)C(c1ccncc1)N(C(=O)Cc1cccs1)c1ccccc1 (stereo not given) | -1 | 0 | -1 | 42 | -3 | 4
CN1C(=O)CN(CCN2CC(=O)N(C)C(=O)C2)CC1=O | 0 | 0 | 3 | 43* | -3 | -7
O=c1oc(-c2ccccc2)nc2ccsc12 | · | · | · | · | · | 0
CCCNC(=O)N(C)C[C@H]1Oc2cc(C#C[C@H](C)O)ccc2S(=O)(=O)N([C@H](C)CO)C[C@H]1C | 0 | 0 | 42* | 0 | 0 | -1
CC[C@@]1(C(=O)OC)N[C@H](CN(C)C(C)=O)[C@@H]2C(=O)N(Cc3ccccc3)C(=O)[C@@H]21 | 0 | 0 | -2 | 44* | 8 | 1
CC(C(=O)NCc1ccccc1)N1C(=O)CN(C)C(=O)c2ccccc21 (stereo not given) | · | · | · | · | 89* | 2
Cc1ccc(S(=O)(=O)Oc2cccc([N+](=O)[O-])c2)cc1 | 1 | 0 | -10 | 44* | -1 | 2
CC(C)C#Cc1ccc2c(c1)O[C@H](CN(C)Cc1cncnc1)[C@H](C)CN([C@H](C)CO)S2(=O)=O | 0 | -1 | 14 | 0 | -13 | -2
C[C@H](CO)N1C[C@H](C)[C@H](CN(C)S(=O)(=O)c2ccc(F)cc2)Oc2ccc(NS(=O)(=O)c3ccccc3)cc2CC1=O | 3 | 0 | -4 | 0 | -13 | 1
CCCC#Cc1ccc2c(c1)O[C@H](CN(C)C(=O)CN(C)C)[C@H](C)CN([C@@H](C)CO)S2(=O)=O | -1 | 1 | · | · | -7 | ·
COc1ccc(CN(C)C[C@H]2Oc3c(NC(=O)Nc4ccc(OC)cc4)cccc3C(=O)N([C@H](C)CO)C[C@@H]2C)cc1 | 0 | 0 | -4 | 0 | 28 | -1
Cc1ccccc1N(CC(=O)NC1CCCCC1)C(=O)CNC(=O)c1cccs1 | 45* | 0 | -4 | 0 | -5 | 3
CC(C)C[C@@]12C(=O)N(c3cccc(Cl)c3)C(=O)N1[C@H](c1ccc(Br)cc1)[C@@H]1C(=O)N(C(C)(C)C)C(=O)[C@@H]12 | 0 | 0 | -4 | 0 | 98* | -11
Cc1nn(C(=O)c2cccnc2)c(C)c1Sc1ccc(Br)cc1 | · | · | · | · | 75* | -12
